Compound activity (PubChem BioAssay)
The list is not random: actives were taken first. Their share in the collection is about 1.6%.
VIM-2 inhibitor = inhibitors of Pseudomonas aeruginosa VIM-2 metallo-beta-lactamase; purified VIM-2, nitrocefin hydrolysis, epi-absorbance fluorescence; inhibition, % at 5.6 µM; 0.89% of 290,000 active; AID 1527;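 active = inhibition above the mean of all tested compounds plus 3 SD, cutoff set per screening run, cut at about 7.5% in these data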;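 note: red hydrolysis product quenches plate fluorescence so inhibitors raise well fluorescence; 0% = enzyme with DMSO and 100% = DMSO without enzyme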
DNA FID counter = fluorescent intercalator displacement, NS3 helicase counter-screen; DNA fluorescent intercalator displacement, fluorescence; inhibition, % at 7.9 µM; 0.17% of 290,000 active; in the data active = inhibition above about 37%;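 note: 0% = vehicle and 100% = reference compound; higher means more ethidium bromide displaced from hairpin DNA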
IMP-1 inhibitor = inhibitors of Pseudomonas aeruginosa IMP-1 metallo-beta-lactamase | purified IMP-1, nitrocefin hydrolysis, epi-absorbance fluorescence | inhibition, % at 5.6 µM | 0.45% of 290,000 active | AID 1556;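 active = inhibition above the mean plus 3 SD of all compounds in the same screening run, cut at about 4.5% in these data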;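 note: 0% = IMP-1 with DMSO and 100% = DMSO wells lacking enzyme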
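Assay system: purified IMP-1; Quantity: IMP-1 0.2 nM before substrate addition; Medium: HEPES buffer pH 7.1 with ZnSO4 and Brij 35; Incubation: 15 min enzyme–compound preincubation, then 25 min nitrocefin reaction, 25 °C; Signal: fluorescence quenching readout, ex 480/em 530 nm; Controls: DMSO with and without IMP-1; Repeats: singlicate testing.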
core dimer inh = blocks dimerization of HCV core protein; TR-FRET GST/Flag-core106 dimerization, 1536-well; inhibition, % at 5 µM; 0.33% of 300,000 active; AID 1899;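 active = inhibition above the mean of all tested compounds plus 3 SD, set per screening campaign, cut at about 45% in these data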
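Test system: GST/Flag-tagged HCV core106 proteins; Medium: KF-containing HEPES buffer, pH 7.45, DTT, CHAPS, BSA; Times: compound-protein-antibody incubation 4 h at 22.5 °C; Detection: TR-FRET 671 and 617 nm emission; Benchmarks: wells lacking GST-core106 and wells with excess unlabelled core106.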
* marks the source's active call; other numbers are inactive results.

`COc1cccc2c(N/N=C/c3ccc(O)c(O)c3)cc(C)nc12` gave VIM-2 inhibitor -3.0, DNA FID counter -8.2, IMP-1 inhibitor -1.0 and core dimer inh 2.6.
Screening CCOc1cc(CNC(C)(C)C)ccc1OCC(=O)Nc1cccc(C(F)(F)F)c1 returned VIM-2 inhibitor -2.7, DNA FID counter 38.4*, IMP-1 inhibitor -2.8 and core dimer inh -4.9.
`COc1ccc(OCCOC(=O)c2ccc(-n3cnnn3)cc2)cc1` gave VIM-2 inhibitor -0.6, DNA FID counter -8.8, IMP-1 inhibitor -2.3 and core dimer inh 2.8.
Screening NC(=O)COc1ccc(-n2cnnn2)cc1 returned VIM-2 inhibitor 2.1, DNA FID counter 0.8, IMP-1 inhibitor -0.7 and core dimer inh 46.5*.
For O=C(Cc1cccs1)Nc1nnc(Cc2ccccc2)s1 the results were VIM-2 inhibitor -5.0, DNA FID counter -17.1, IMP-1 inhibitor -1.0 and core dimer inh 82.6*.
`OCCCc1nc2n(n1)C(c1cccs1)C=C(c1ccccc1)N2` (configuration not stated) gave VIM-2 inhibitor 8.4*, DNA FID counter -18.8, IMP-1 inhibitor -0.5 and core dimer inh -0.1.
Screening COCCC(=O)N1CCC(Oc2ccc(C(=O)N3C[C@@H]4CCC[C@H]3C4)cc2)CC1 returned VIM-2 inhibitor 0.1, DNA FID counter -47.0, IMP-1 inhibitor 5.1* and core dimer inh -9.6.
COc1ccc(CC(=O)Nc2cccc(-c3nnc(-c4ccccc4)o3)c2)cc1OC was read as VIM-2 inhibitor -3.9, DNA FID counter -10.4 and IMP-1 inhibitor -1.4.
For CCOc1cccc(CN2CCC(n3nccc3NC(=O)CCCc3ccccc3)CC2)c1 the results were VIM-2 inhibitor 0.1, DNA FID counter 29.2, IMP-1 inhibitor -2.4 and core dimer inh 10.0.
O=C(NCCCn1ccnc1)C(=O)NCC1OCCCN1S(=O)(=O)c1ccccc1 (configuration not stated) was read as VIM-2 inhibitor -1.0, DNA FID counter 4.4, IMP-1 inhibitor 10.0* and core dimer inh -4.3.
Screening COc1cc(C(=O)OCC(=O)NCc2ccco2)cc(OC)c1OC returned VIM-2 inhibitor -1.4, DNA FID counter -6.6, IMP-1 inhibitor -2.0 and core dimer inh 21.1.
COc1ccccc1C(=O)NC(=S)Nc1cccc2cc(O)ccc12 was read as VIM-2 inhibitor -0.2, DNA FID counter -0.5, IMP-1 inhibitor -3.8 and core dimer inh 4.4.
Cc1ccc2nc(SCC(=O)NC3CCCC3)nc(=O)n2c1 was read as core dimer inh 4.2.
`CCCc1cc(=O)oc2cc(C)c(CN3CCCC3)c(O)c12` gave VIM-2 inhibitor 3.5, DNA FID counter -18.2, IMP-1 inhibitor 7.7* and core dimer inh 53.3*.
Screening O=C(Nc1ccc(Cl)cc1C(=O)NCc1cccnc1)c1ccco1 returned VIM-2 inhibitor 0.3, DNA FID counter -8.8, IMP-1 inhibitor 3.5 and core dimer inh 3.1.
`COc1cc2c(cc1OC)CN(Cc1ccc(OC)c(C)c1OC)CC2` gave VIM-2 inhibitor -0.5, DNA FID counter 6.2, IMP-1 inhibitor -1.2 and core dimer inh 3.5.
Screening NC(=O)COC(=O)CCCc1c[nH]c2ccccc12 returned VIM-2 inhibitor -0.6, DNA FID counter 2.0, IMP-1 inhibitor -0.1 and core dimer inh -5.9.
CCc1cccc(C)c1NC(=O)C1=C(C(=O)O)CCCC1 was read as VIM-2 inhibitor 0.2, DNA FID counter -5.5, IMP-1 inhibitor 7.8* and core dimer inh -2.9.
CC(=O)Nc1c(C(=O)c2ccccc2)oc2ccccc12 was read as VIM-2 inhibitor 2.4, DNA FID counter -1.8, IMP-1 inhibitor -0.1 and core dimer inh 7.4.
`CN1CCN(CC(=O)Nc2c(C(=O)c3ccccc3)oc3ccccc23)CC1` gave VIM-2 inhibitor 10.3*, DNA FID counter 10.9, IMP-1 inhibitor -2.2 and core dimer inh -8.3.
`Cn1nc(-c2ccc(OCC(=O)Nc3ccccc3)cc2)c2ccccc2c1=O` gave VIM-2 inhibitor 9.3*, DNA FID counter -17.1, IMP-1 inhibitor -2.9 and core dimer inh 3.3.
Cc1ccc(Nc2cc(C)nc3nc(C)nn23)cc1 was read as VIM-2 inhibitor 7.5, DNA FID counter -11.9, IMP-1 inhibitor -4.7 and core dimer inh -4.8.
`CC(C)Nc1ccc(Nc2ccnc3cc4ccccc4cc23)cc1` gave VIM-2 inhibitor 1.1, DNA FID counter 72.7*, IMP-1 inhibitor -2.5 and core dimer inh -20.8.
For COc1ccc(S(=O)(=O)c2c(N)n(Cc3ccco3)c3nc4ccccc4nc23)cc1 the results were VIM-2 inhibitor 4.7, DNA FID counter -11.8, IMP-1 inhibitor 5.6* and core dimer inh 71.9*.
CCOc1ccccc1N1CCN(C(=O)c2cc3cc(OC)ccc3[nH]2)CC1 was read as VIM-2 inhibitor -1.8, DNA FID counter -22.5, IMP-1 inhibitor -3.9 and core dimer inh 5.0.
For CCOC(=O)c1oc2ccc(Br)cc2c1NC(=O)CN1CCN(C)CC1 the results were VIM-2 inhibitor 9.8*, DNA FID counter 17.3, IMP-1 inhibitor 4.0 and core dimer inh -7.0.
Screening Cc1cc(OCC(=O)NNC(=S)NCC2CCCO2)cc(C)c1Cl (configuration not stated) returned VIM-2 inhibitor -1.8, DNA FID counter -26.9, IMP-1 inhibitor -1.8 and core dimer inh 3.6.
`CCNc1nc(NCC)nc(OCCOC(C)=O)n1` gave VIM-2 inhibitor 1.9, DNA FID counter -3.4, IMP-1 inhibitor 4.9* and core dimer inh -3.0.
COc1ccccc1CC(=O)N1CCN(c2ccccn2)CC1 was read as VIM-2 inhibitor -0.9, DNA FID counter -10.4, IMP-1 inhibitor 5.9* and core dimer inh -2.5.
For CCc1nnc(NC(=O)c2ccc(Cl)c(S(=O)(=O)N3CCc4ccccc43)c2)s1 the results were VIM-2 inhibitor -3.4, DNA FID counter -19.1, IMP-1 inhibitor -2.7 and core dimer inh 51.3*.
Screening S=C(NCc1cccs1)Nc1ccc(Br)cc1Cl returned VIM-2 inhibitor -3.9, DNA FID counter 2.4, IMP-1 inhibitor -2.9 and core dimer inh -1.2.
Screening COc1ccccc1OCCC(=O)OCC(=O)c1c(N)n(C)c(=O)n(C)c1=O returned VIM-2 inhibitor -3.7, DNA FID counter -15.0, IMP-1 inhibitor -5.2 and core dimer inh -1.7.
For O=C1c2cccc3c(N4CCCCC4)ccc(c23)C(=O)N1c1ccc(Cl)cn1 the results were VIM-2 inhibitor 1.8, DNA FID counter 2.1 and IMP-1 inhibitor 1.3.
For COc1ccc2nc(C(C)O)[nH]c2c1 (configuration not stated) the results were VIM-2 inhibitor 1.1, DNA FID counter 3.6, IMP-1 inhibitor -3.8 and core dimer inh 1.0.
For Cc1c(Cc2ccccc2)c(=O)oc2c(CN(C)C)c(O)c(Cl)cc12 the results were VIM-2 inhibitor -2.0, DNA FID counter -1.9, IMP-1 inhibitor 4.7* and core dimer inh -7.7.
